In ChEMBL document CHEMBL1155099, “Natural products in parallel synthesis: triazole libraries of nonactic acid” (2008):
Activity calls are given as the source filed them.

Assays:
Format in all cases: functional, organism-based
Bacillus anthracis = assay: Antibacterial activity against Bacillus anthracis at 1mM by almar blue dye reduction assay
Bacillus cereus = assay: Antibacterial activity against Bacillus cereus at 1 mM by almar blue dye reduction assay
Method in brief: (§1)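 Single-point primary screen at 1 mM using Alamar Blue dye reduction as the growth read-out.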

Bacillus subtilis = assay: Antibacterial activity against Bacillus subtilis at 1 mM by almar blue dye reduction assay; method in brief: as §1
Staphylococcus aureus = assay: Antibacterial activity against Staphylococcus aureus at 1 mM by almar blue dye reduction assay; method in brief: as §1
Escherichia coli = assay: Antibacterial activity against Escherichia coli at 1 mM by almar blue dye reduction assay; method in brief: as §1
Pseudomonas aeruginosa = assay: Antibacterial activity against Pseudomonas aeruginosa at 1 mM by almar blue dye reduction assay; method in brief: as §1
Candida albicans = assay: Antifungal activity against Candida albicans at 1 mM by almar blue dye reduction assay; method in brief: as §1
Cryptococcus neoformans = assay: Antifungal activity against Cryptococcus neoformans at 1 mM by almar blue dye reduction assay; method in brief: as §1
Saccharomyces cerevisiae = assay: Antifungal activity against Saccharomyces cerevisiae at 1 mM by almar blue dye reduction assay; method in brief: as §1

Measured: Activity

CCN(CC)C(=O)[C@H](C)[C@H]1CC[C@@H](C[C@@H](C)n2cc(C#Cc3ccccc3[N+](=O)[O-])nn2)O1
inactive: all assays above

CC(C)NC(=O)[C@H](C)[C@H]1CC[C@@H](C[C@@H](C)n2cc(C#Cc3ccc(C(F)(F)F)cc3)nn2)O1
inactive: all assays above

CC(C)NC(=O)[C@H](C)[C@H]1CC[C@@H](C[C@@H](C)n2cc(C#Cc3cccc4ccccc34)nn2)O1
inactive: all assays above

C[C@H](C[C@@H]1CC[C@H]([C@@H](C)C(=O)N2CCCC2)O1)n1cc(C#CCN2CCN(c3ccccc3)CC2)nn1
inactive: all assays above

C[C@H](C[C@@H]1CC[C@H]([C@@H](C)C(=O)N2CCN(CC3CCCO3)CC2)O1)n1cc(C#CCOc2ccc(C(F)(F)F)cc2)nn1 (some centres not stated)
inactive: all assays above

C[C@H](C[C@@H]1CC[C@H]([C@@H](C)C(=O)N2CCCC2)O1)n1cc(C#CCN2CCC(c3ccccc3)CC2)nn1
inactive: all assays above

C[C@H](C[C@@H]1CC[C@H]([C@@H](C)C(=O)N(C)Cc2ccccc2)O1)n1cc(C#CCOc2cccc(-c3ccccc3)c2)nn1
inactive: all assays above

C[C@H](C[C@@H]1CC[C@H]([C@@H](C)C(=O)N(C)Cc2ccccc2)O1)n1cc(C#CCN2CCN(c3ccccc3)CC2)nn1
inactive: all assays above

CCCNC(=O)NCC#Cc1cn([C@H](C)CC2CCC([C@@H](C)C(=O)N3CCCC3)O2)nn1 (single isomer, unassigned)
inactive: all assays above

CCN(CC)C(=O)[C@H](C)[C@H]1CC[C@@H](C[C@@H](C)n2cc(C#CCCCC#N)nn2)O1
inactive: all assays above

COc1ccc(C#Cc2cn([C@H](C)C[C@@H]3CC[C@H]([C@@H](C)C(=O)N4CCN(CC5CCCO5)CC4)O3)nn2)cc1 (some centres not stated)
inactive: all assays above

CCN(CC)C(=O)[C@H](C)[C@H]1CC[C@@H](C[C@@H](C)n2cc(C#Cc3cccc4ccccc34)nn2)O1
inactive: all assays above

CCN(CC)C(=O)[C@H](C)[C@H]1CC[C@@H](C[C@@H](C)n2cc(C#CCC3CCCC3)nn2)O1
inactive: all assays above

CC(C)NC(=O)[C@H](C)[C@H]1CC[C@@H](C[C@@H](C)n2cc(C#CCC3CCCC3)nn2)O1
inactive: all assays above

CCN(CC)C(=O)[C@H](C)[C@H]1CC[C@@H](C[C@@H](C)n2cc(C#CCc3ccccc3)nn2)O1
inactive: all assays above

COCCNCC#Cc1cn([C@H](C)C[C@@H]2CC[C@H]([C@@H](C)C(=O)NC(C)C)O2)nn1
inactive: all assays above

COCC#Cc1cn([C@H](C)C[C@@H]2CC[C@H]([C@@H](C)C(=O)N(C)Cc3ccccc3)O2)nn1
inactive: all assays above

C[C@H](C[C@@H]1CC[C@H]([C@@H](C)C(=O)N2CCCC2)O1)n1cc(C#CCN2CCOCC2)nn1
inactive: all assays above
